Laboratory results published in the M2OR odorant receptor database.

Experiments:
Settings in all cases: stereoisomer not certain
UniProt Q8VGC6 = biological target: T1, UniProt Q8VGC6
T1 sequence (whole entry): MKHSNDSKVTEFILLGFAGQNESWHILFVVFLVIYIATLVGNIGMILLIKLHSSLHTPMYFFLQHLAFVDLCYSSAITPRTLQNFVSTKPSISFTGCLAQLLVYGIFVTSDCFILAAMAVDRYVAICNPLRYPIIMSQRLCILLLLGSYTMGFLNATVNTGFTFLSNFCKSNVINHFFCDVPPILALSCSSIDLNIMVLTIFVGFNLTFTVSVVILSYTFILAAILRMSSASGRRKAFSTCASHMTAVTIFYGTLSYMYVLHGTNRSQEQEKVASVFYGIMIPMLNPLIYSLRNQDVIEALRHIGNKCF
In short: (§1)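 Each entry records the cell line, G-protein, co-transfected protein and tags used. Methods varied with the source, often transient luciferase assays in mammalian cell lines. A receptor–molecule pair is called responsive (active) if the original authors judged its signal statistically different from baseline and non-responsive (inactive) otherwise.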

UniProt Q8VGD7 = biological target: T2, UniProt Q8VGD7
T2 sequence (whole entry): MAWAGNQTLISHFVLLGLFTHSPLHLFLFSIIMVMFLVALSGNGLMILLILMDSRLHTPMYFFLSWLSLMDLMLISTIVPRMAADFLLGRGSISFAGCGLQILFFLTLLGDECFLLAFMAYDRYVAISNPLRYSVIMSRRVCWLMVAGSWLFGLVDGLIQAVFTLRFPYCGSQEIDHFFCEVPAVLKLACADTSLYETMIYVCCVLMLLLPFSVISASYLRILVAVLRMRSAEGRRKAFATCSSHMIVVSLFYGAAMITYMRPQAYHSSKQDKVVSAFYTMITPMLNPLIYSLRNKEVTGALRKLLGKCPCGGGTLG
In short: as §1

UniProt Q8VGH1 = biological target: T3, UniProt Q8VGH1
T3 sequence (whole entry): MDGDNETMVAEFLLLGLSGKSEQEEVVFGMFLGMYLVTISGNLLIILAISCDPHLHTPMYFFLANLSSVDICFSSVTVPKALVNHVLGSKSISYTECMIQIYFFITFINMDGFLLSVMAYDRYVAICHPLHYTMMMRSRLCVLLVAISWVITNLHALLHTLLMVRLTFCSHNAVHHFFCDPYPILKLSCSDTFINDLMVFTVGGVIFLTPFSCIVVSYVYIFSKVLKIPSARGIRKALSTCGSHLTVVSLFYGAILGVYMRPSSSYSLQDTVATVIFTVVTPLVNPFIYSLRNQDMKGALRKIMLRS
In short: as §1

UniProt Q8VGJ1 = biological target: T4, UniProt Q8VGJ1
T4 sequence (whole entry): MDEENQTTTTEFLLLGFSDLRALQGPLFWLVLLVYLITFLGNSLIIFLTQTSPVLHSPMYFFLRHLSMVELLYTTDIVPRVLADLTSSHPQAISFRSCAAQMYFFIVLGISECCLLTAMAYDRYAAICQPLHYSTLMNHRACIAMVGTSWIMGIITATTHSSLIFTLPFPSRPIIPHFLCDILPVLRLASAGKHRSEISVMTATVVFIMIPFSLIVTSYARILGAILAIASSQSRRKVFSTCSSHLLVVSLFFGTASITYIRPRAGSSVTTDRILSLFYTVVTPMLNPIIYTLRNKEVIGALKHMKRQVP
In short: as §1

UniProt Q8VGJ5 = biological target: T5, UniProt Q8VGJ5
T5 sequence (whole entry): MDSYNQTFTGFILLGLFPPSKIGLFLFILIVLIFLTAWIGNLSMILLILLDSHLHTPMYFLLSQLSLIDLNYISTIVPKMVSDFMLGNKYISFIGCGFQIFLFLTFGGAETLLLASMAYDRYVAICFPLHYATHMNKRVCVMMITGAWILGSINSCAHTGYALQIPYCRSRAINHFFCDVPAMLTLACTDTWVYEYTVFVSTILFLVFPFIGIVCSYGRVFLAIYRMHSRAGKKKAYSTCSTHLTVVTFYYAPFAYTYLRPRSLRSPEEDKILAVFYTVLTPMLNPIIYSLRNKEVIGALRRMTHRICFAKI
In short: as §1

UniProt Q8VGL0 = biological target: T6, UniProt Q8VGL0
T6 sequence (whole entry): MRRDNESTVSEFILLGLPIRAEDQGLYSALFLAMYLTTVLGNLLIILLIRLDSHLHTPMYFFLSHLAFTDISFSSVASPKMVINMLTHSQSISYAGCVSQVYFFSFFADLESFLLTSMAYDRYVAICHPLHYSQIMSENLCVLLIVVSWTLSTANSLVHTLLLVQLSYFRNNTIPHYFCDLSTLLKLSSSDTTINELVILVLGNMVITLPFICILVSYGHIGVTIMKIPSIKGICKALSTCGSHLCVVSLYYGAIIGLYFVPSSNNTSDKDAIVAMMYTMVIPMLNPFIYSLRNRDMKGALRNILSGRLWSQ
In short: as §1

UniProt Q8VGL7 = biological target: T7, UniProt Q8VGL7
T7 sequence (whole entry): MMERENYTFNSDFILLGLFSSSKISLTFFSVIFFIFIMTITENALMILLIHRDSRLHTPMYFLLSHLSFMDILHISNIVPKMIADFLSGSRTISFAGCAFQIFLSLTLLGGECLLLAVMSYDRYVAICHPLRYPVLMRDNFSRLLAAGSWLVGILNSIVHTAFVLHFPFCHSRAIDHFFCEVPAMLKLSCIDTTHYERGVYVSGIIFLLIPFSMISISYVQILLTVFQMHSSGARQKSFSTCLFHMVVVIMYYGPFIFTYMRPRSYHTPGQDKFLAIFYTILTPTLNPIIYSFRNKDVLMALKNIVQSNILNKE
In short: as §1

UniProt Q8VGM2 = biological target: T8, UniProt Q8VGM2
T8 sequence (whole entry): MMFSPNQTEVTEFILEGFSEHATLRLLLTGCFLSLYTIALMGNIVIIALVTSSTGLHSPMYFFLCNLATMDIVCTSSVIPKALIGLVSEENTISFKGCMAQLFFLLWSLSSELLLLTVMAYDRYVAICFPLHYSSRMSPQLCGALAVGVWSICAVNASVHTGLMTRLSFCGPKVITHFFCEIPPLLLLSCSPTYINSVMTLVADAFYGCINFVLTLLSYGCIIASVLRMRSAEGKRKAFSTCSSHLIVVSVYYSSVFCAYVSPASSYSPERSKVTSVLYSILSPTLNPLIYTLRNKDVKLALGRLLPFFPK
In short: as §1

UniProt Q8VGP6 = biological target: T9, UniProt Q8VGP6
T9 sequence (whole entry): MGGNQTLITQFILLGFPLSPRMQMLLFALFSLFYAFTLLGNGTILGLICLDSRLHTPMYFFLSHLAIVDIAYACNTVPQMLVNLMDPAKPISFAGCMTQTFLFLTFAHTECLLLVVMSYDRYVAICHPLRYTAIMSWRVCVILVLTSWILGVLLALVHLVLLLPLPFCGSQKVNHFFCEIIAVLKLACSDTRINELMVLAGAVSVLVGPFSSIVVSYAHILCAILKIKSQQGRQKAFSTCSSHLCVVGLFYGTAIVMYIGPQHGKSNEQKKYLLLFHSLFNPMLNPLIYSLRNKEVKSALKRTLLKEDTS
In short: as §1

UniProt Q8VGQ3 = biological target: T10, UniProt Q8VGQ3
T10 sequence (whole entry): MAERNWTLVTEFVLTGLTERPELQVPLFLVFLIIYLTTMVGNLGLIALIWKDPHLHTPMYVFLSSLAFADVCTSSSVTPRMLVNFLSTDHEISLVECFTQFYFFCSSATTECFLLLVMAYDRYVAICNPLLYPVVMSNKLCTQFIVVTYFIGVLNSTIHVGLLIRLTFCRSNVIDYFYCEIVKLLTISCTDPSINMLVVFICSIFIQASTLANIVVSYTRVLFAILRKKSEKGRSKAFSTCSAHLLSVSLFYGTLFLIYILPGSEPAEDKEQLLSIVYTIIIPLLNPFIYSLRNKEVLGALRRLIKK
In short: as §1

UniProt Q8VGT4 = biological target: T11, UniProt Q8VGT4
T11 sequence (whole entry): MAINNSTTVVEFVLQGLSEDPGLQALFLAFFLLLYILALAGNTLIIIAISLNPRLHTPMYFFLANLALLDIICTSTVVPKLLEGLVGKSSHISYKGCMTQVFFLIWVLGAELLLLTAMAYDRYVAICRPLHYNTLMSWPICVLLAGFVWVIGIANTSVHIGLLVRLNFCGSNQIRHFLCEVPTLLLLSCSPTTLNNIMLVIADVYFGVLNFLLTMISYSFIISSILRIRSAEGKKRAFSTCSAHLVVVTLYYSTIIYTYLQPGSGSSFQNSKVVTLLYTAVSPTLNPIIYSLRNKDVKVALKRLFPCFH
In short: as §1

UniProt Q8VGV1 = biological target: T12, UniProt Q8VGV1
T12 sequence (whole entry): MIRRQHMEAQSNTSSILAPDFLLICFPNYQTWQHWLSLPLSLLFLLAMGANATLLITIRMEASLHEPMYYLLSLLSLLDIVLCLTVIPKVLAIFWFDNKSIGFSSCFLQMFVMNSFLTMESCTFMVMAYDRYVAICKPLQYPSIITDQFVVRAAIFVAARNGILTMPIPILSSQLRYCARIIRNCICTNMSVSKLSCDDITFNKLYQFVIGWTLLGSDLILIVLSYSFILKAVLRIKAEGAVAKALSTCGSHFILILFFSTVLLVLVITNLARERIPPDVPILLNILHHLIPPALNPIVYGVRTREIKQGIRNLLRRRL
In short: as §1

UniProt Q8VGW5 = biological target: T13, UniProt Q8VGW5
T13 sequence (whole entry): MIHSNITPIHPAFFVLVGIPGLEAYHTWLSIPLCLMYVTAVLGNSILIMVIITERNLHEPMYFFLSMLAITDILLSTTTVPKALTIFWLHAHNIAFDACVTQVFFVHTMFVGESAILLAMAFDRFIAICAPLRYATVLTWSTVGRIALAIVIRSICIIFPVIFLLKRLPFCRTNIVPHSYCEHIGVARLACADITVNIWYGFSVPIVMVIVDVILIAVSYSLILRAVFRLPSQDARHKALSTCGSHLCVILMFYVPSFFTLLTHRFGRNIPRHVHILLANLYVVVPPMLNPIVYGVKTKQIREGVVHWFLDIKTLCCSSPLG
In short: as §1

UniProt Q8VGX5 = biological target: T14, UniProt Q8VGX5
T14 sequence (whole entry): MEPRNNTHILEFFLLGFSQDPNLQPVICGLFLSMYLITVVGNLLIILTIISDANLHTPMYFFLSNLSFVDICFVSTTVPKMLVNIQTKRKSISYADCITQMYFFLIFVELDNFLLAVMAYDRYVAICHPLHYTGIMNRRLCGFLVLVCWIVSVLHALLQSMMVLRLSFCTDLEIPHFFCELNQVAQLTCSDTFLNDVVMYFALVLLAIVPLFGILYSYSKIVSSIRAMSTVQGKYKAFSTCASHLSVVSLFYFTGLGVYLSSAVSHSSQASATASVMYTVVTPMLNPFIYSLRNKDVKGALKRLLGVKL
In short: as §1

Measured: odorant receptor agonist call

CCCC(C)=O
inactive: all assays above
